This note sets out measurements from ChEMBL document CHEMBL4020840, “Synthesis and Biological Evaluation of Selenium-Containing 4-Anilinoquinazoline Derivatives as Novel Antimitotic Agents” (J Med Chem, 2018).

The test system of assay [1] is A549. Put plainly: Induction of ROS generation in human A549 cells at 2 to 8 nM after 12 hrs by DCFH-DA staining based fluorescence microscopic method. Format: functional, cell-based. An outline of the steps:
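A549 plated at 3 × 10⁵ cells/well and grown 24 h, then exposed to compound (2, 4, 8 nM) for 12 h. Loaded with DCFH-DA in fresh medium at 37 °C for 30 min and washed three times with PBS. DCF fluorescence read at excitation 488 and emission 525 nm. Images taken after Hoechst 33342 nuclear staining.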

Assay [2] concerns A549. Put plainly: Cell cycle arrest in human A549 cells assessed as accumulation at G2/M phase up to 24 hrs by propidium iodide staining based flow cytometry. Format: functional. An outline of the steps: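 A549 seeded in six-well plates at 3 × 10⁵ cells/well and treated for 12 or 24 h; vehicle 0.01% DMSO. Cells fixed overnight in ice-cold 70% ethanol, treated with RNase A at 37 °C for 30 min, then stained with PI at 4 °C for 30 min. About 10 000 events acquired by flow cytometry at 488 nm; three experiments.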

Assay [3] deals with HeLa. Put plainly: Disruption of microtubule network in human HeLa cells at 4 to 8 nM after 12 hrs by Hoechst 33342 staining based laser scanning confocal microscopic method. The format is cell-based. An outline of the steps: (§1)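 A549 and HeLa cells at 3 × 10⁵ per confocal dish, grown 24 h, then exposed to compound (2, 4 or 8 nM) or 0.01% DMSO for 12 h. Fixed in 4% paraformaldehyde at 37 °C for 15 min, permeabilised with 0.5% Triton X-100, blocked with 10% goat serum. Stained with mouse anti-tubulin at 4 °C overnight, then Alexa-Fluor 488 secondary; Hoechst 33342 nuclear stain; confocal imaging.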

Assay [4] deals with A549. The assay can be described thus: Induction of apoptosis in human A549 cells assessed as upregulation of Bad level at 2 to 4 nM after 24 to 48 hrs by Western blot method. Format: functional, cell-based. An outline of the steps: (§2)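 A549 seeded in 60 mm dishes at 5 × 10⁵ cells and treated for 24 or 48 h. Lysed in RIPA buffer on ice for 30 min and spun at 12 500g. Protein measured by BCA; 40 μg run on 8−12% SDS−PAGE and moved to nitrocellulose. Blocked in 5% milk, primary antibodies at 4 °C overnight, HRP secondary 2 h, ECL detection.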

For assay [5], the system named is HeLa. Put plainly: Induction of morphological changes in human HeLa cells at 2 to 8 nM after 48 hrs by confocal microscopic method. Format: functional, cell-based. An outline of the steps:
(§3)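 Human cancer cells were treated at the indicated concentrations, or 0.01% DMSO vehicle, for 48 h. Cells were then fixed and their morphology was examined by microscopy with a 20× objective.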

For assay [6], the system named is A549. The assay can be described thus: Induction of mitochondrial membrane disruption in human A549 cells at 2 to 8 nM after 48 hrs by JC1/Hoechst 33342 staining based flow cytometry. Format: functional, cell-based. For orientation: Flow cytometry measures light scatter and fluorescence of single cells or particles in a stream.
Assay [7] has as its system MCF7. The assay can be described thus: Induction of morphological changes in human MCF7 cells at 2 to 8 nM after 48 hrs by confocal microscopic method. The format is functional, cell-based. An outline of the steps: as §3
Assay [8] relates to A549. Put plainly: Disruption of microtubule network in human A549 cells at 4 to 8 nM after 12 hrs by Hoechst 33342 staining based laser scanning confocal microscopic method. Format: cell-based. An outline of the steps:
as §1

The species entered for assay [9] is Sus scrofa. The assay can be described thus: Inhibition of porcine brain tubulin polymerization measured every 60 secs for 90 mins by DAPI staining based fluorescence assay. An outline of the steps: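 Purified tubulin was tested in a kit assay. Final buffer: 80 mM PIPES sesquisodium (pH 6.9), 2.0 mM MgCl₂, 0.5 mM EGTA, 1 mM GTP, 10.2% glycerol. Compound (0.1–10 μM) was prewarmed at 37 °C for 1 min before tubulin was added. DAPI reporter fluorescence (ex 340 / em 410 nm) was read every 60 s for 90 min. Area under the curve gave percent inhibition versus control and the IC50.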

The test system of assay [10] is A549. The assay can be described thus: Antimigratory activity against human A549 cells assessed as suppression of wound healing at 4 nM after 24 hrs by phase contrast microscopic method. Format: functional, cell-based. In short, it runs like this: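 Scratch wound assay: A549 plated at 5 × 10⁴ cells/dish and grown 24 h before scraping with a 10 μL tip. Medium then swapped to serum-free DMEM containing compound (4 nM) for 24 h. After a PBS wash, wound images taken at 0 and 24 h; at least three independent experiments.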

For assay [11], the system named is A549. Put plainly: Disruption of microtubule network in human A549 cells at 2 nM after 12 hrs by Hoechst 33342 staining based laser scanning confocal microscopic method. The format is cell-based. In short, it runs like this:
as §1

For assay [12], the system named is A549. Put plainly: Induction of apoptosis in human A549 cells assessed as downregulation of Bcl2 level at 2 to 4 nM after 24 to 48 hrs by Western blot method. The format is functional, cell-based. An outline of the steps:
as §2
(In general: In western blotting, separated proteins are transferred to a membrane and probed.)

Assay [13] deals with MGC-803. The assay can be described thus: Induction of morphological changes in human MGC803 cells at 2 to 8 nM after 48 hrs by confocal microscopic method. The format is functional, cell-based. An outline of the steps:
as §3

For assay [14], the system named is HeLa. The assay can be described thus: Disruption of microtubule network in human HeLa cells at 2 nM after 12 hrs by Hoechst 33342 staining based laser scanning confocal microscopic method. The format is cell-based. In short, it runs like this:
as §1

Assay [15] relates to A549. Put plainly: Induction of apoptosis in human A549 cells assessed as upregulation of Bax level at 2 to 4 nM after 24 to 48 hrs by Western blot method. The format is functional, cell-based. In short, it runs like this:
as §2

Activity calls are given as the source filed them. The calls are words filed in the database; no cut-off is given here.

With `C[Se]c1ccc(N(C)c2nc(C)nc3ccccc23)cc1`, the result in [1], in [3], in assay [4], in assay [5], in assay [6] and in [7] was Active. In addition, the outcome in assay [8], in assay [10], in [12], in assay [13] and in [15] was Active. The Activity result in assay [2] is “Dose-dependent effect”. Besides, the inhibition result in assay [9] was “Dose-dependent effect”. Also, the outcome in assay [11] and in assay [14] was inactive.
